Assay results taken from ChEMBL document CHEMBL3758111, “DFT Calculations and ROESY NMR Data for the Diastereochemical Characterization of Cytotoxic Tetraterpenoids from the Oleoresin of Abies balsamea” (J Nat Prod, 2015).

What was measured:
[1] = Cytotoxicity against human DLD1 cells assessed as growth inhibition after 48 hrs by resazurin assay; assay type: functional, cell-based; conditions: DLD-1, 48 h
Procedure, shortened: (§1)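 Human lung carcinoma A549, colon adenocarcinoma DLD-1 and normal skin fibroblast WS1 cells were tested by resazurin reduction, following an earlier-published protocol. Values are IC50, the concentration inhibiting 50% of cell growth. Etoposide served as the positive control.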

A549 = experiment: Cytotoxicity against human A549 cells assessed as growth inhibition after 48 hrs by resazurin assay; assay type: functional, cell-based; conditions: A549, 48 h; procedure, shortened: as §1
[2] = Cytotoxicity against human WS1 cells assessed as growth inhibition after 48 hrs by resazurin assay; assay type: cell-based; conditions: WS1, 48 h; procedure, shortened: as §1

Row | Compound | IC50 [1] | IC50 (A549) | IC50 [2]
1 | C=C(C)[C@@H]1CC=C2[C@@H](CC[C@]23C(=C)CC[C@@]3(C)[C@H](C)CC(=O)[C@H]2CC(CCC=C(C)C)=CC[C@]2(C)C(=O)O)[C@@]1(C)CCC(=O)OC | > 10 µM | 7.2 µM | > 10 µM
2 | C=C(C)[C@@H]1CC=C2[C@@H](CC[C@]23C(=C)CC[C@@]3(C)[C@H](C)CC(=O)[C@H]2CC(CCC=C(C)C)=CC[C@]2(C)C(=O)O)[C@@]1(C)CCC(=O)O | > 10 µM | > 10 µM | > 10 µM
3 | C=C(C)[C@@H]1C=CC2=C3CC[C@@](C)([C@H](C)CC(=O)[C@@H]4CC(CCC=C(C)C)=CC[C@@]4(C)C(=O)O)[C@]3(C)CC[C@H]2[C@@]1(C)CCC(=O)O | > 10 µM | > 10 µM | > 10 µM
4 | C=C(C)[C@@H]1C=CC2=C3CC[C@@](C)([C@H](C)CC(=O)[C@@H]4CC=C(CCC=C(C)C)C[C@@]4(C)C(=O)O)[C@]3(C)CC[C@H]2[C@@]1(C)CCC(=O)OC | > 10 µM | 6.7 µM | > 10 µM
5 | C=C(C)[C@@H]1CC=C2[C@@H](CC[C@]23C(=C)CC[C@@]3(C)[C@H](C)CC(=O)[C@@H]2CC(CCC=C(C)C)=CC[C@@]2(C)C(=O)O)[C@@]1(C)CCC(=O)O | > 10 µM | > 10 µM | > 10 µM
6 | C=C(C)[C@@H]1CC=C2[C@@H](CC[C@]3(C)[C@@H]([C@H](C)CC(=O)[C@@H]4CC=C(CCC=C(C)C)C[C@@]4(C)C(=O)O)CC[C@@]23C)[C@@]1(C)CCC(=O)O | > 10 µM | > 10 µM | > 10 µM
7 | C=C(C)[C@@H]1C=CC2=C3CC[C@@](C)([C@H](C)CC(=O)[C@H]4CC(CCC=C(C)C)=CC[C@]4(C)C(=O)O)[C@]3(C)CC[C@H]2[C@@]1(C)CCC(=O)O | > 10 µM | 9 µM | > 10 µM
8 | C=C(C)[C@@H]1C=CC2=C3CC[C@@](C)([C@H](C)CC(=O)[C@@H]4CC=C(CCC=C(C)C)C[C@@]4(C)C(=O)O)[C@]3(C)CC[C@H]2[C@@]1(C)CCC(=O)O | > 10 µM | 10 µM | > 10 µM
9 | C=C(C)[C@@H]1C=CC2=C3CC[C@@](C)([C@H](C)CC(=O)[C@H]4CC=C(CCC=C(C)C)C[C@]4(C)C(=O)O)[C@]3(C)CC[C@H]2[C@@]1(C)CCC(=O)O | > 10 µM | > 10 µM | > 10 µM
10 | COc1cc([C@@H]2c3cc4c(cc3[C@@H](O[C@@H]3O[C@@H]5CO[C@@H](C)O[C@H]5[C@H](O)[C@H]3O)[C@H]3COC(=O)[C@H]23)OCO4)cc(OC)c1O [ETOPOSIDE] | 2 µM | 1.7 µM | > 10 µM
